Laboratory results published in ChEMBL document CHEMBL1143448, “1,8-Naphthyridin-4-one derivatives as new ligands of A2A adenosine receptors” (Bioorg Med Chem Lett, 2005).

Columns and labels:
Adenosine receptor A1 [1] = biological target: T1, Adenosine receptor A1 (Bos taurus, UniProt P28190); experiment: Inhibition of [3H]CHA binding to adenosine A1 receptor of bovine brain cortical membrane
T1 sequence (P28190 whole entry): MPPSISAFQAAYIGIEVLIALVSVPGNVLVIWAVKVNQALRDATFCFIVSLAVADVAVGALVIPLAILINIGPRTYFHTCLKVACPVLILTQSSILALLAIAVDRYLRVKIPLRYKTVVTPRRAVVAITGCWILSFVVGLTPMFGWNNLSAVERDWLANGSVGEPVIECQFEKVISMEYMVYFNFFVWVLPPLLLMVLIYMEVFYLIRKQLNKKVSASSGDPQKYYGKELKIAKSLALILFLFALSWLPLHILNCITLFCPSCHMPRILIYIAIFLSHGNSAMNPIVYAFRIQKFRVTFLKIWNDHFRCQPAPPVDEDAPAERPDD
Method in brief: (§1)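 A1 affinity was taken from displacement of specific [3H]N6-cyclohexyladenosine ([3H]CHA, agonist radioligand) binding in bovine or human cortical membranes. Values are given as Ki in nM ± error.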

[2] = biological target: Adenosine receptor A2a (Bos taurus); experiment: Inhibition of [3H]CGS-21680 binding to adenosine A2a receptor of bovine striatal membrane
Adenosine receptor A1 [3] = biological target: T2, Adenosine receptor A1 (Homo sapiens, UniProt P30542); experiment: Inhibition of [3H]CHA binding to adenosine A1 receptor of human brain cortical membrane; method in brief: as §1
T2 sequence (P30542 whole entry): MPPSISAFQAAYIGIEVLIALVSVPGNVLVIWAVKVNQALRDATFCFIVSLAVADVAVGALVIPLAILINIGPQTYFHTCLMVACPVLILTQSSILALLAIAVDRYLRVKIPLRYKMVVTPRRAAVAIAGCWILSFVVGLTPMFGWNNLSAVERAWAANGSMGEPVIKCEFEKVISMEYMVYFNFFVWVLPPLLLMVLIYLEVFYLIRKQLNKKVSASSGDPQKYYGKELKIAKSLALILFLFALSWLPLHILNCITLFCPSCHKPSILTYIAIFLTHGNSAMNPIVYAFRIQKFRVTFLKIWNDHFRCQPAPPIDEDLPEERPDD

Adenosine receptor A2a = Adenosine receptor A2a (Homo sapiens, UniProt P29274); experiment: Inhibition of [3H]CGS-21680 binding to adenosine A2a receptor of human striatal membrane
Method in brief: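 Competition binding to striatal membranes from bovine or human brain, measuring displacement of the specific binding of the tritiated agonist [3H]CGS21680 (2-[[p-(2-carboxyethyl)phenyl]ethyl]amino-5'-N-ethylcarboxamidoadenosine). Affinity reported as Ki (nM) ± error.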

Sequence of Adenosine receptor A2a (P29274 whole entry): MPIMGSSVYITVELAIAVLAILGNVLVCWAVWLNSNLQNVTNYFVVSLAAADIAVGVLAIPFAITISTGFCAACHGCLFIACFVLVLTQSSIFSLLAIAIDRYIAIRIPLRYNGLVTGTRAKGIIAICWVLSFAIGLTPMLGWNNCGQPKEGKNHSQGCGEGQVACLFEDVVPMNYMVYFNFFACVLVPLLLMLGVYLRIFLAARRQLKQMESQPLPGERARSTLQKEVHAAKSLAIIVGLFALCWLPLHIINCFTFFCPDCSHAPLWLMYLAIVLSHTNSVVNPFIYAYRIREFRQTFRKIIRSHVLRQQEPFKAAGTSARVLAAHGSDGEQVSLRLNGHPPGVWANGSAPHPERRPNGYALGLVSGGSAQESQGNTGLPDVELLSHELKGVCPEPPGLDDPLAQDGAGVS

SMILES	Ki (Adenosine receptor A1 [1]) [µM]	Ki [2] [µM]	Ki (Adenosine receptor A1 [3]) [µM]	Ki (Adenosine receptor A2a) [µM]
O=C(NCc1ccccc1)c1cnc2nc(NCc3ccccc3)ccc2c1O	0.677	> 10	–	–
Cc1ccc2c(O)c(C(=O)NCc3ccc(N)cc3)cnc2n1	2.86	0.146	–	–
O=C(NCc1ccccc1)c1cnc2ncccc2c1O	2.75	1.17	–	–
Cc1ccc2c(O)c(C(=O)OCc3ccccc3)cnc2n1	> 10	> 10	–	–
Cc1ccc2c(O)c(C(=O)NCc3ccccc3)cnc2n1	0.28	–	0.63	–
Cc1ccc2c(N=[N+]=[N-])c(Cc3ccccc3)cnc2n1	3.34	3.36	> 10	5.36
CN(C)c1ccc2c(O)c(C(=O)NCc3ccccc3)cnc2n1	0.122	0.057	–	–
CC(=O)N(C(C)=O)c1ccc(CNC(=O)c2cnc3nc(C)ccc3c2O)cc1	> 10	–	–	–
O=C(NCc1ccccc1)c1cnc2nc(Cl)ccc2c1O	0.586	0.067	–	–
Cc1ccc2c(O)c(C(=O)NCc3ccc([N+](=O)[O-])cc3)cnc2n1	1.63	0.099	–	–
Cc1ccc2c(O)c(C(=O)NC3CCC(C)CC3)cnc2n1 (configuration not stated)	6	0.39	5.6	0.36
Cc1ccc2c(O)c(C(=O)NN3CCN(C)CC3)cnc2n1	> 10	–	> 10	–
Cc1ccc2c(O)c(C(=O)NCCC(C)C)cnc2n1	> 10	1.43	> 10	0.64
O=C(NCc1ccccc1)c1cnc2nc(NCCc3ccccc3)ccc2c1O	0.977	–	–	–
Cc1ccc(CNC(=O)c2cnc3nc(C)ccc3c2O)cc1	–	–	1.58	–
O=C(NCc1ccccc1)c1cnc2nc(N(CCO)CCO)ccc2c1O	> 10	> 10	–	–
Cc1ccc2c(NN)c(Cc3ccccc3)cnc2n1	0.22	0.72	> 10	> 10
Cc1ccc2c(O)c(Cc3ccccc3Cl)cnc2n1	8.73	–	4.16	–
Cc1ccc2c(NC3CCCCC3)c(Cc3ccccc3)cnc2n1	> 10	–	> 10	–
Cc1ccc2c(O)c(C(=O)NCc3ccc(Cl)cc3)cnc2n1	1.74	–	1.63	–

SMILES	Ki (Adenosine receptor A1 [1]) [µM]	Ki [2] [µM]	Ki (Adenosine receptor A1 [3]) [µM]	Ki (Adenosine receptor A2a) [µM]
Cc1ccc2c(O)c(C(=O)NCc3ccco3)cnc2n1	1.35	–	0.3	–
Nc1ccc2c(O)c(C(=O)NCc3ccc(Cl)cc3)cnc2n1	4.49	0.54	6.24	0.5
Nc1ccc2c(O)c(C(=O)NCc3ccccc3)cnc2n1	0.97	–	0.63	–
O=C(NCc1ccccc1)c1cnc2[nH]c(=O)ccc2c1O	> 10	–	–	–
Cc1ccc2c(O)c(C(=O)NCc3ccc(F)cc3)cnc2n1	1.77	–	1.65	–
CC(=O)Nc1ccc2c(O)c(C(=O)NCc3ccccc3)cnc2n1	> 10	6.78	–	–
COc1ccc(CNC(=O)c2cnc3nc(C)ccc3c2O)cc1	> 10	0.74	4.37	2.41
Cc1ccc2c(O)c(Cc3ccccc3)cnc2n1	> 10	> 10	4.18	3.33
Cc1ccc2c(O)c(CC(=O)NC3CCCCC3)cnc2n1	> 10	–	> 10	–
Cc1ccc2c(O)c(CC(=O)NCc3ccccc3)cnc2n1	> 10	> 10	> 10	0.87
Cc1ccc2c(O)c(C(=O)NCc3ccc(NC(=O)c4ccccc4)cc3)cnc2n1	7.59	0.588	–	–
O=C(NCc1ccccc1)c1cnc2nc(Br)ccc2c1O	5.32	–	–	–
Cc1ccc2c(O)c(C(=O)NCCc3ccccc3)cnc2n1	0.68	0.14	0.73	0.15
O=C(NCc1ccccc1)c1cnc2nc(NC3CCCCC3)ccc2c1O	> 10	–	–	–
CCOC(=O)c1cnc2nc(C)ccc2c1O	> 10	–	–	–
Cc1ccc2c(O)c(C(=O)NC3CCCCC3)cnc2n1	> 10	–	> 10	–
Cc1ccc2c(Cl)c(Cc3ccccc3)cnc2n1	> 10	–	> 10	–
Cc1ccc2c(O)c(C(=O)NN3CCOCC3)cnc2n1	> 10	8.66	> 10	> 10
Cc1ccc2c(O)c(C(=O)NC(C)c3ccccc3)cnc2n1 (configuration not stated)	0.418	–	0.717	–
Cc1ccc2c(S)c(Cc3ccccc3)cnc2n1	6.33	–	–	–
